Structures are written as SMILES. Active and inactive are the calls of the source. The calls are words filed in the database; no cut-off is given here.

One data set deals with HL-60. The data set is described as follows: Cytotoxicity against human HL60 cells.
Details: not given
It counts as functional. Summed up:
(§1)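 CC50 is the concentration killing 50% of cells, tested up to a highest concentration of 400 μM. Each value is the average of two independent determinations.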
Turning to `C=C(CN(C)C)C(=O)c1ccc(OC)cc1`, the CC50 (as a rule, the concentration giving 50% cytotoxicity) is below 3.4 µM.
Molecule `C=C(CN(C)C)C(=O)c1ccc([N+](=O)[O-])cc1` yielded a CC50 of 1.6 µM.
Take `CN(C)CC(CO)C(=O)c1ccccc1` (stereo not given): the CC50 was 0.41 µM.
Still for that read-out and setting: in the case of `Cc1ccc(C(=O)C(CO)CN(C)C)cc1` (stereo not given) it was below 3.1 µM.
`CN(C)CC(CO)C(=O)c1ccc(Cl)cc1` (stereo not given) showed a CC50 below 3.1 µM.
In turn, `CN(C)CC(CSCCO)C(=O)c1ccc([N+](=O)[O-])cc1` (stereo not given) came in with a CC50 of 353 µM.

Another data set has as its system HL-60. The data set is described as follows: Induction of apoptosis assessed as activation of caspase 8 activity in human HL60 cells after 4 hrs. It counts as functional, cell-based.
Details: not given
The method in brief: (§2)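 Caspase activation measured in neoplastic cells seeded at 4 × 10^4 cells and incubated with compound for 4 h. Each value is the mean of two or three experiments.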
With `C=C(CN(C)C)C(=O)c1ccc(OC)cc1`, the result was Active.

Tested on in another data set: not listed separately
The data set is described as follows: Cytotoxicity against human HPLF cells. The format is cell-based.
Details: not given
Summed up: as §1
`C=C(CN(C)C)C(=O)c1ccc(OC)cc1` showed a CC50 of 9.2 µM.
With `C=C(CN(C)C)C(=O)c1ccc([N+](=O)[O-])cc1`, half-maximal cytotoxicity (CC50) was put at 26 µM.
Consider `CN(C)CC(CO)C(=O)c1ccccc1` (stereo not given), for which the CC50 stood at 5.2 µM.
`Cc1ccc(C(=O)C(CO)CN(C)C)cc1` (stereo not given): the CC50 was found to be 9.8 µM.
The molecule `CN(C)CC(CO)C(=O)c1ccc(Cl)cc1` (stereo not given) yielded a CC50 of 12 µM.
On to `CN(C)CC(CSCCO)C(=O)c1ccc([N+](=O)[O-])cc1` (stereo not given), for which it took 400 µM to reach half-maximal cytotoxicity (CC50).

The test system of another data set is HSC-4. The data set is described as follows: Cytotoxicity against human HSC4 cells. The format is functional.
Details: not given
The method in brief: as §1
Take `C=C(CN(C)C)C(=O)c1ccc(OC)cc1`: it took 6.1 µM to reach half-maximal cytotoxicity (CC50).
Take `C=C(CN(C)C)C(=O)c1ccc([N+](=O)[O-])cc1`: it took 19 µM to reach half-maximal cytotoxicity (CC50).
`CN(C)CC(CO)C(=O)c1ccccc1` (stereo not given): the midpoint of cytotoxicity, the CC50, lay at 6.5 µM.
Consider `Cc1ccc(C(=O)C(CO)CN(C)C)cc1` (stereo not given), for which the CC50 was 5.8 µM.
In turn, `CN(C)CC(CO)C(=O)c1ccc(Cl)cc1` (stereo not given) returned a CC50 of 8 µM.
`CN(C)CC(CSCCO)C(=O)c1ccc([N+](=O)[O-])cc1` (stereo not given) yielded a CC50 of 264 µM.

For a further data set, the system named is CCRF-CEM. Nature of the data set: Cytotoxicity against human CCRF-CEM cells. The format is functional, cell-based.
Details: not given
Summed up: (§3)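 Part of a human tumour cell line panel screen run by a literature procedure with compounds at 10−8–10−4 M. GI50 is the concentration giving 50% growth inhibition. Where 50% inhibition was not reached at 100 μM, 100 μM was used as the value.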
As to `C=C(CN(C)C)C(=O)c1ccc(OC)cc1`, the IC50 (in general, the concentration at which inhibition is half-maximal) was 0.37 µM.
For `CN(C)CC(CO)C(=O)c1ccc(Cl)cc1` (stereo not given), inhibition was half-maximal at 0.32 µM (IC50).
`CN(C)CC(CSCCO)C(=O)c1ccc([N+](=O)[O-])cc1` (stereo not given) returned an IC50 above 100 µM.

The next data set has as its system RPMI-8226. Nature of the data set: Cytotoxicity against human RPMI8226 cells. The format is functional, cell-based.
Details: not given
The method in brief:
as §3
Take `C=C(CN(C)C)C(=O)c1ccc(OC)cc1`: 21.4 µM corresponded to half-maximal inhibition (IC50).
For the molecule `CN(C)CC(CSCCO)C(=O)c1ccc([N+](=O)[O-])cc1` (stereo not given), the IC50 came to 38 µM.

The next data set relates to SR. The data set is described as follows: Cytotoxicity against human SR cells. The format is cell-based.
Details: not given
Summed up:
as §3
`C=C(CN(C)C)C(=O)c1ccc(OC)cc1`: the IC50 worked out at 14.5 µM.
`CN(C)CC(CO)C(=O)c1ccc(Cl)cc1` (stereo not given) gave an IC50 of 0.63 µM.
Regarding `CN(C)CC(CSCCO)C(=O)c1ccc([N+](=O)[O-])cc1` (stereo not given), the IC50 was above 100 µM.

Another data set deals with HL-60. The data set is described as follows: Induction of apoptosis assessed as activation of caspase 9 activity in human HL60 cells after 4 hrs. The format is functional, cell-based.
Details: not given
The method in brief: as §2
As for `C=C(CN(C)C)C(=O)c1ccc(OC)cc1`, the result was Active.

Another data set concerns HL-60. The data set is described as follows: Induction of apoptosis assessed as activation of caspase 3 activity in human HL60 cells after 4 hrs.
Details: not given
The format is functional, cell-based. The method in brief:
as §2
As to `C=C(CN(C)C)C(=O)c1ccc(OC)cc1`, the outcome was Active.

Another data set relates to L1210. The data set is described as follows: Cytotoxicity against mouse L1210 cells after 48 hrs. The note with it: L1210, 48 h.
For `C=C(CN(C)C)C(=O)c1ccc([N+](=O)[O-])cc1`, the IC50 worked out at 8.61 µM.
`CN(C)CC(CO)C(=O)c1ccccc1` (stereo not given) showed an IC50 of 1.65 µM.
Molecule `Cc1ccc(C(=O)C(CO)CN(C)C)cc1` (stereo not given) returned an IC50 of 6.55 µM.
`CN(C)CC(CO)C(=O)c1ccc(Cl)cc1` (stereo not given) displayed a concentration for half-maximal inhibition (IC50) of 22 µM.
Turning to `CN(C)CC(CSCCO)C(=O)c1ccc([N+](=O)[O-])cc1` (stereo not given), the IC50 was above 500 µM.

Tested on in a further data set: not listed separately
The data set is described as follows: Cytotoxicity against human HGF cells. It counts as cell-based.
Details: not given
Summed up:
as §1
In turn, `C=C(CN(C)C)C(=O)c1ccc(OC)cc1` displayed a CC50 of 6.8 µM.
Regarding `C=C(CN(C)C)C(=O)c1ccc([N+](=O)[O-])cc1`, the midpoint of cytotoxicity, the CC50, lay at 19.3 µM.
Still for that read-out and setting: the figure for `CN(C)CC(CO)C(=O)c1ccccc1` (stereo not given) is 4.4 µM; for `Cc1ccc(C(=O)C(CO)CN(C)C)cc1` (stereo not given) it is 4.9 µM; for `CN(C)CC(CO)C(=O)c1ccc(Cl)cc1` (stereo not given) it is 5.8 µM.
For the molecule `CN(C)CC(CSCCO)C(=O)c1ccc([N+](=O)[O-])cc1` (stereo not given), the midpoint of cytotoxicity, the CC50, lay at 390 µM.

Another data set deals with HSC-2. The data set is described as follows: Cytotoxicity against human HSC2 cells. The format is functional.
Details: not given
Summed up:
as §1
With `C=C(CN(C)C)C(=O)c1ccc(OC)cc1`, the CC50 turned out to be 5.9 µM.
As to `C=C(CN(C)C)C(=O)c1ccc([N+](=O)[O-])cc1`, the CC50 was determined as 8.2 µM.
The molecule `CN(C)CC(CO)C(=O)c1ccccc1` (stereo not given) came in with a CC50 of 5.2 µM.
In the case of `Cc1ccc(C(=O)C(CO)CN(C)C)cc1` (stereo not given), it took 6.3 µM to reach half-maximal cytotoxicity (CC50).
On the same count and under the same terms, the figure for `CN(C)CC(CO)C(=O)c1ccc(Cl)cc1` (stereo not given) is 6 µM; for `CN(C)CC(CSCCO)C(=O)c1ccc([N+](=O)[O-])cc1` (stereo not given) it is 165 µM.

Tested on in the next data set: not listed separately
The data set is described as follows: Cytotoxicity against human Molt4/C8 cells after 72 hrs. It counts as functional, cell-based. The conditions noted are these: MOLT-4, 72 h. Summed up: (§4)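 Human transformed T-lymphocytes exposed to a range of compound concentrations at 37 °C for 72 h. IC50 is the concentration giving 50% inhibition of cell growth.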
The molecule `C=C(CN(C)C)C(=O)c1ccc(OC)cc1` came in with an IC50 of 21.3 µM.
For the molecule `C=C(CN(C)C)C(=O)c1ccc([N+](=O)[O-])cc1`, the IC50 came to 8.95 µM.
Same read-out and setting: the figure for `CN(C)CC(CO)C(=O)c1ccccc1` (stereo not given) is 5.84 µM; for `Cc1ccc(C(=O)C(CO)CN(C)C)cc1` (stereo not given) it is 21 µM.
`CN(C)CC(CO)C(=O)c1ccc(Cl)cc1` (stereo not given) came in with an IC50 of 30.9 µM.
In turn, `CN(C)CC(CSCCO)C(=O)c1ccc([N+](=O)[O-])cc1` (stereo not given) displayed an IC50 above 500 µM.

Tested on in a further data set: not listed separately
The data set is described as follows: Cytotoxicity against human HPC cells. It counts as cell-based.
Details: not given
Summed up:
as §1
`C=C(CN(C)C)C(=O)c1ccc(OC)cc1` showed a CC50 of 5.1 µM.
Molecule `C=C(CN(C)C)C(=O)c1ccc([N+](=O)[O-])cc1` gave a CC50 of 30 µM.
As for `CN(C)CC(CO)C(=O)c1ccccc1` (stereo not given), the CC50 came out at 5.5 µM.
As to `Cc1ccc(C(=O)C(CO)CN(C)C)cc1` (stereo not given), the CC50 is 5.7 µM.
`CN(C)CC(CO)C(=O)c1ccc(Cl)cc1` (stereo not given) showed a CC50 of 5.4 µM.
`CN(C)CC(CSCCO)C(=O)c1ccc([N+](=O)[O-])cc1` (stereo not given): it took 400 µM to reach half-maximal cytotoxicity (CC50).

The next data set has as its system L1210. The data set is described as follows: Cytotoxicity against mouse L1210 cells after 72 hrs. The format is functional, cell-based. The conditions noted are these: L1210, 72 h.
Take `C=C(CN(C)C)C(=O)c1ccc(OC)cc1`: 5.08 µM corresponded to half-maximal inhibition (IC50).

In the next data set the test system is HSC-2. The data set is described as follows: Induction of apoptosis assessed as activation of caspase 3 activity in human HSC2 cells after 4 hrs. The format is functional, cell-based.
Details: not given
Summed up:
as §2
`C=C(CN(C)C)C(=O)c1ccc(OC)cc1`: the outcome was Active.

The subject of the next data set is CCRF-CEM. The data set is described as follows: Cytotoxicity against human CEM cells after 72 hrs. The format is functional, cell-based.
Details: not given
Summed up:
as §4
In turn, `C=C(CN(C)C)C(=O)c1ccc(OC)cc1` had an IC50 of 10.6 µM.
Turning to `C=C(CN(C)C)C(=O)c1ccc([N+](=O)[O-])cc1`, the IC50 was 7.91 µM.
For `CN(C)CC(CO)C(=O)c1ccccc1` (stereo not given), half-maximal inhibition (IC50) was put at 1.42 µM.
`Cc1ccc(C(=O)C(CO)CN(C)C)cc1` (stereo not given) came in with an IC50 of 8.22 µM.
`CN(C)CC(CO)C(=O)c1ccc(Cl)cc1` (stereo not given): half-maximal inhibition (IC50) required 33.1 µM.
In turn, `CN(C)CC(CSCCO)C(=O)c1ccc([N+](=O)[O-])cc1` (stereo not given) had an IC50 above 500 µM.

The subject of the next data set is K562. The data set is described as follows: Cytotoxicity against human K562 cells. The format is functional, cell-based.
Details: not given
The method in brief: as §3
`C=C(CN(C)C)C(=O)c1ccc(OC)cc1` yielded an IC50 of 1.05 µM.
Still for that read-out and setting: in the case of `CN(C)CC(CO)C(=O)c1ccc(Cl)cc1` (stereo not given) it was 0.33 µM.
For the molecule `CN(C)CC(CSCCO)C(=O)c1ccc([N+](=O)[O-])cc1` (stereo not given), the half-inhibitory concentration (IC50) was above 100 µM.

A further data set has as its system HL-60. Nature of the data set: Induction of apoptosis in human HL60 cells after 6 hrs. The format is functional, cell-based.
Details: not given
Summed up: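 Apoptosis read out as DNA fragmentation. 5 × 10^5 cells were incubated for 6 h with 0.5, 1, 2, 4, 8 or 16 μM compound. DNA was run alongside a molecular weight marker and scored for an internucleosomal ladder versus a smear. The experiment was repeated.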
As for `C=C(CN(C)C)C(=O)c1ccc(OC)cc1`, the outcome was Active.

For the origin of these results see ChEMBL document CHEMBL1150245, “1-Aryl-2-dimethylaminomethyl-2-propen-1-one hydrochlorides and related adducts: A quest for selective cytotoxicity for malignant cells” (Bioorg Med Chem, 2008).
